Measured values as given in ChEMBL document CHEMBL1157042, “Triazole incorporated thiazoles as a new class of anticonvulsants: design, synthesis and in vivo screening” (Eur J Med Chem, 2010).
Calls of active or inactive are those of the source.

What was measured:
Mus musculus [1] = experiment: Anticonvulsant activity in Swiss albino mouse assessed as inhibition of maximum electric shock-induced motor impairment at 300 mg/kg, ip after 4 hrs; format: functional, organism-based; parameters: dose 300 mg/kg
Outline: (§1)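 Albino mice of either sex (25–30 g), 6 per group, given drug i.p. in polyethylene glycol at 30, 100 and 300 mg/kg. Maximal electroshock was applied at 0.5 h and 4.0 h. Protection meant abolition of hind limb tonic extension.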

Mus musculus [2] = experiment: Anticonvulsant activity in Swiss albino mouse assessed as inhibition of PTZ-induced motor impairment at 300 mg/kg, ip after 4 hrs; format: functional, organism-based; parameters: dose 300 mg/kg
Outline: (§2)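 Albino mice of either sex (25–30 g), 6 per group. Test compound was given i.p. in polyethylene glycol at 30, 100 or 300 mg/kg, and subcutaneous pentylenetetrazole challenge followed 0.5 h or 4.0 h later. Activity was scored as protection in half or more of the mice.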

Mus musculus [3] = experiment: Anticonvulsant activity in ip dosed Swiss albino mouse assessed as inhibition of maximum electric shock-induced motor impairment after 0.5 hrs; format: functional; conditions: read-out: MED
Mus musculus [4] = experiment: Neurotoxicity in Swiss albino mouse at 300 mg/kg, ip after 0.5 hrs; format: toxicity, organism-based; parameters: dose 300 mg/kg, route intraperitoneal; conditions: in vivo
Mus musculus [5] = experiment: Anticonvulsant activity in Swiss albino mouse assessed as inhibition of PTZ-induced motor impairment at 300 mg/kg, ip after 0.5 hrs; format: functional, organism-based; parameters: dose 300 mg/kg; outline: as §2
[6] = Neurotoxicity in ip dosed Swiss albino mouse after 4 hrs; format: toxicity, organism-based; conditions: in vivo
Outline: (§3)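 Albino mice of either sex (25–30 g), 6 per group, received i.p. doses of 30, 100 and 300 mg/kg in polyethylene glycol. Trained mice were tested on the rotorod at 0.5 h and 4.0 h. Neurotoxicity was failure to keep balance on the rod for at least 1 min in each trial. The value recorded is the minimum dose affecting half or more of the mice.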

Mus musculus [7] = experiment: Anticonvulsant activity in ip dosed Swiss albino mouse assessed as inhibition of PTZ-induced motor impairment after 4 hrs; format: functional; conditions: read-out: MED
Outline: (§4)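 Albino mice of either sex (25–30 g), 6 per group, dosed i.p. in polyethylene glycol at 30, 100 or 300 mg/kg. Subcutaneous pentylenetetrazole was given at 0.5 h or 4.0 h, and mice were watched for 30 min. Protection meant no threshold seizure (single clonic spasm episode of at least 5 s). The value is the minimum dose protecting half or more.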

Mus musculus [8] = experiment: Anticonvulsant activity in ip dosed Swiss albino mouse assessed as inhibition of PTZ-induced motor impairment; format: functional
Mus musculus [9] = experiment: Anticonvulsant activity in ip dosed Swiss albino mouse assessed as inhibition of maximum electric shock-induced motor impairment after 4 hrs; format: functional; conditions: read-out: MED
Mus musculus [10] = experiment: Anticonvulsant activity in ip dosed Swiss albino mouse assessed as inhibition of PTZ-induced motor impairment after 0.5 hrs; format: functional; conditions: read-out: MED; outline: as §4
Mus musculus [11] = experiment: Anticonvulsant activity in ip dosed Swiss albino mouse assessed as inhibition of maximum electric shock-induced motor impairment; format: functional
[12] = Neurotoxicity in ip dosed Swiss albino mouse after 0.5 hrs; format: toxicity, organism-based; conditions: in vivo; outline: as §3
[13] = Neurotoxicity in ip dosed Swiss albino mouse; format: toxicity, organism-based; conditions: in vivo
Mus musculus [14] = experiment: Sedative-hypnotic activity in ip dosed Swiss albino mouse after 24 hrs; format: organism-based; conditions: in vivo
[15] = Toxicity in ip dosed Swiss albino mouse after 24 hrs; format: organism-based; conditions: in vivo
Outline: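 Albino mice of either sex (25–30 g), in groups of 10, received a range of i.p. doses in polyethylene glycol until at least three points fell within 10–90% effect. Mortality was scored 24 h after injection.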

Mus musculus [16] = experiment: Protective index, ratio of TD50 for neurotoxicity in po dosed Swiss albino mouse to ED50 for inhibition of maximal electroshock-induced seizures po dosed Swiss albino mouse; format: functional
Mus musculus [17] = organism: Mus musculus; experiment: Ratio of HD50 for hypnotic activity in Swiss albino mouse to ED50 for inhibition of PTZ-induced motor impairment Swiss albino mouse; format: functional
Outline: (§5)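 Ratio of HD50 to i.p. ED50 (scPTZ or MES). HD50, in mg/kg, came from loss of righting reflex in i.p.-dosed albino mice, with a dose range analysed as for phase II ED50.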

Mus musculus [18] = organism: Mus musculus; experiment: Protective index, ratio of TD50 for neurotoxicity in Swiss albino mouse to ED50 for inhibition of PTZ-induced motor impairment Swiss albino mouse; format: functional
[19] = Neurotoxicity in po dosed Swiss albino mouse after 2 hrs; format: toxicity, organism-based; conditions: in vivo
Outline: (§6)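 Phase IV: same procedure as i.p. phase II (MES protection, or rotorod failure for at least 1 min per trial), but drugs were given orally. Groups of 10 albino mice got a dose range yielding at least three points within 10–90% effect. ED50 or TD50 was read at the indicated time via Litchfield–Wilcoxon.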

Mus musculus [20] = experiment: Anticonvulsant activity in po dosed Swiss albino mouse assessed as inhibition of maximum electric shock-induced motor impairment after 2 hrs; format: functional; outline: as §6
Mus musculus [21] = experiment: Neurotoxicity in Swiss albino mouse at 300 mg/kg, ip after 4 hrs; format: toxicity, organism-based; parameters: dose 300 mg/kg, route intraperitoneal; conditions: in vivo
Mus musculus [22] = organism: Mus musculus; experiment: Ratio of HD50 for hypnotic activity in Swiss albino mouse to ED50 for inhibition of maximal electroshock-induced seizures Swiss albino mouse; format: functional; outline: as §5
Mus musculus [23] = organism: Mus musculus; experiment: Protective index, ratio of TD50 for neurotoxicity in Swiss albino mouse to ED50 for inhibition of maximal electroshock-induced seizures Swiss albino mouse; format: functional
Mus musculus [24] = experiment: Anticonvulsant activity in Swiss albino mouse assessed as inhibition of maximum electric shock-induced motor impairment at 300 mg/kg, ip after 0.5 hrs; format: functional, organism-based; parameters: dose 300 mg/kg; outline: as §1

Row | Structure (SMILES) | inhibition (Mus musculus [2]) | minimal effective dose (Mus musculus [3]) [mg/kg] | Activity (Mus musculus [4]) | inhibition (Mus musculus [5]) | MTD at 4 h [6] [mg/kg] | minimal effective dose (Mus musculus [7]) [mg/kg] | minimal effective dose (Mus musculus [9]) [mg/kg] | minimal effective dose (Mus musculus [10]) [mg/kg] | MTD at 0.5 h [12] [mg/kg] | Activity (Mus musculus [21]) | other results
1 | Cc1ccccc1-n1c(Nc2nc(-c3ccccc3)cs2)n[nH]c1=S | inactive | 100 | Non-toxic | inactive | 300 | – | – | – | – | – | inhibition (Mus musculus [1]): inactive
2 | S=c1[nH]nc(Nc2nc(-c3ccccc3)cs2)n1-c1ccccc1 | – | 300 | Non-toxic | inactive | 300 | 300 | – | – | – | – | inhibition (Mus musculus [1]): inactive
3 | CCCC(CCC)C(=O)[O-].[Na+] [VALPROATE SODIUM] | – | – | – | – | – | – | – | – | – | – | ED50 (Mus musculus [8]): 149 mg/kg
4 | Cc1ccc(-n2c(Nc3nc(-c4ccc(Br)cc4)cs3)n[nH]c2=S)cc1 | – | 100 | Non-toxic | – | 100 | 300 | 300 | 300 | – | – | –
5 | NC(=O)N1c2ccccc2C=Cc2ccccc21 [CARBAMAZEPINE] | – | – | – | – | – | – | – | – | – | – | ED50 (Mus musculus [11]): 8.8 mg/kg; ED50 (Mus musculus [8]): > 100 mg/kg
6 | COc1ccc(-n2c(Nc3nc(-c4ccc([N+](=O)[O-])cc4)cs3)n[nH]c2=S)cc1 | – | 100 | Non-toxic | inactive | 300 | 300 | 300 | – | – | – | –
7 | COc1ccccc1-n1c(Nc2nc(-c3ccc([N+](=O)[O-])cc3)cs2)n[nH]c1=S | inactive | 100 | – | inactive | 300 | – | 100 | – | 100 | – | –
8 | COc1ccc(-n2c(Nc3nc(-c4ccc(Cl)cc4)cs3)n[nH]c2=S)cc1 | inactive | 30 | Non-toxic | – | – | – | 100 | 300 | – | Non-toxic | TD50 [13]: 439 mg/kg; HD50 (Mus musculus [14]): 867 mg/kg; LD50 at 24 h [15]: 946 mg/kg; Ratio TD50/ED50 (Mus musculus [16]): 13.4; ED50 (Mus musculus [11]): 23.9 mg/kg; Ratio (Mus musculus [17]): 4.85; Ratio TD50/ED50 (Mus musculus [18]): 2.4; TD50 at 2 h [19]: 735 mg/kg; ED50 (Mus musculus [20]): 54.8 mg/kg; ED50 (Mus musculus [8]): 179 mg/kg; Ratio (Mus musculus [22]): 36.27; Ratio TD50/ED50 (Mus musculus [23]): 18.3
9 | COc1ccccc1-n1c(Nc2nc(-c3ccccc3)cs2)n[nH]c1=S | inactive | 100 | Non-toxic | inactive | – | – | 300 | – | – | Non-toxic | –
10 | CCC1(c2ccccc2)C(=O)NC(=O)NC1=O [PHENOBARBITAL] | – | 100 | – | – | 300 | – | 30 | – | 100 | – | ED50 (Mus musculus [11]): 21.8 mg/kg; ED50 (Mus musculus [8]): 13.2 mg/kg
11 | COc1ccc(-n2c(Nc3nc(-c4ccccc4)cs3)n[nH]c2=S)cc1 | – | 100 | Non-toxic | inactive | – | 300 | 100 | – | – | Non-toxic | –
12 | Cc1ccc(-n2c(Nc3nc(-c4ccc(Cl)cc4)cs3)n[nH]c2=S)cc1 | inactive | 300 | Non-toxic | inactive | 300 | – | 300 | – | – | – | –
13 | Cc1ccccc1-n1c(Nc2nc(-c3ccc(Cl)cc3)cs2)n[nH]c1=S | – | 100 | – | inactive | 300 | 300 | – | – | 300 | – | inhibition (Mus musculus [1]): inactive
14 | O=[N+]([O-])c1ccc(-c2csc(Nc3n[nH]c(=S)n3-c3ccccc3)n2)cc1 | inactive | – | – | inactive | 300 | – | 300 | – | 300 | – | inhibition (Mus musculus [24]): inactive
15 | Cc1ccc(-n2c(Nc3nc(-c4ccc([N+](=O)[O-])cc4)cs3)n[nH]c2=S)cc1 | inactive | 100 | – | – | 100 | – | 300 | 300 | 100 | – | –
16 | S=c1[nH]nc(Nc2nc(-c3ccc(Cl)cc3)cs2)n1-c1ccccc1 | inactive | – | Non-toxic | inactive | – | – | 300 | – | – | Non-toxic | inhibition (Mus musculus [24]): inactive
17 | Cc1ccc(-n2c(Nc3nc(-c4ccccc4)cs3)n[nH]c2=S)cc1 | inactive | – | Non-toxic | – | – | – | 300 | 300 | – | Non-toxic | inhibition (Mus musculus [24]): inactive
18 | COc1ccccc1-n1c(Nc2nc(-c3ccc(Cl)cc3)cs2)n[nH]c1=S | inactive | 100 | – | – | – | – | 100 | 100 | 300 | Non-toxic | –
19 | COc1ccc(-n2c(Nc3nc(-c4ccc(Br)cc4)cs3)n[nH]c2=S)cc1 | inactive | 300 | Non-toxic | inactive | – | – | 300 | – | – | Non-toxic | –
20 | CCC1(C)CC(=O)NC1=O (centres undefined) [ETHOSUXIMIDE] | – | – | Non-toxic | inactive | – | 300 | – | 100 | – | Non-toxic | inhibition (Mus musculus [1]): inactive; inhibition (Mus musculus [24]): inactive
21 | S=c1[nH]nc(Nc2nc(-c3ccc(Br)cc3)cs2)n1-c1ccccc1 | inactive | – | Non-toxic | inactive | 300 | – | 300 | – | – | – | –
22 | COc1ccccc1-n1c(Nc2nc(-c3ccc(Br)cc3)cs2)n[nH]c1=S | inactive | 300 | – | inactive | 300 | – | 300 | – | 100 | – | –
23 | Cc1ccccc1-n1c(Nc2nc(-c3ccc([N+](=O)[O-])cc3)cs2)n[nH]c1=S | – | 100 | – | – | 100 | 300 | 100 | 100 | 300 | – | –
24 | O=C1NC(=O)C(c2ccccc2)(c2ccccc2)N1 [PHENYTOIN] | inactive | 30 | – | inactive | 100 | – | 30 | – | 100 | – | HD50 (Mus musculus [14]): 182 mg/kg; LD50 at 24 h [15]: 224 mg/kg; ED50 (Mus musculus [20]): 9.16 mg/kg; ED50 (Mus musculus [8]): > 300 mg/kg
25 | Cc1ccccc1-n1c(Nc2nc(-c3ccc(Br)cc3)cs2)n[nH]c1=S | – | 30 | Non-toxic | – | – | 300 | 30 | 100 | – | Non-toxic | TD50 [13]: 684 mg/kg; HD50 (Mus musculus [14]): 632 mg/kg; LD50 at 24 h [15]: 834 mg/kg; Ratio TD50/ED50 (Mus musculus [16]): 17.7; ED50 (Mus musculus [11]): 13.4 mg/kg; Ratio (Mus musculus [17]): 7.74; Ratio TD50/ED50 (Mus musculus [18]): 8.3; TD50 at 2 h [19]: 884 mg/kg; ED50 (Mus musculus [20]): 49.9 mg/kg; ED50 (Mus musculus [8]): 81.6 mg/kg; Ratio (Mus musculus [22]): 47.16; Ratio TD50/ED50 (Mus musculus [23]): 51
